Results as given in paper PMC2738596 (Biochimica et biophysica acta, 2008).
Entries after “also recorded” stand apart in the source; their conditions may differ. Read-outs that look alike come from different tables or passages of the source. Ends that are not written are not given here.

Experiments:
cardiac RyR2 [1] = biological target: T1, cardiac RyR2 (Canis lupus familiaris, UniProt A0A8I3MT21); assay: Induction of subconductance states; type: biochemical, dog
Summary of the method: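 Dog ventricular SR microsomes fused into PE/PS/PC (5:4:1) bilayers. Solutions: cis HEPES 250 mM/Tris 118 mM, trans HEPES 250 mM/Ca(OH)2 53 mM, pH 7.4. Cytosolic Ca2+ buffered with BAPTA/dibromo-BAPTA; Ca2+/caffeine-activated channel; peptide added cis. Four-minute records were filtered at 500 Hz (Vm ≥0) or 400 Hz (Vm <0). P_substate = substate time/total time, scored frame-by-frame (100 ms frames, events >3 ms) or from Gaussian-fitted all-points histograms. Paired t-test.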

cardiac RyR2 [2] = biological target: T1, cardiac RyR2; type: biochemical, dog
ryanodine-modified RyR2 = ryanodine-modified RyR2 (Canis lupus familiaris, UniProt A0A8I3MT21); assay: Peptide/IpTxA action on ryanodine-modified RyR2 in planar lipid bilayers; type: biochemical, dog
ryanodine-modified RyR2, sequence (A0A8I3MT21 1-4967): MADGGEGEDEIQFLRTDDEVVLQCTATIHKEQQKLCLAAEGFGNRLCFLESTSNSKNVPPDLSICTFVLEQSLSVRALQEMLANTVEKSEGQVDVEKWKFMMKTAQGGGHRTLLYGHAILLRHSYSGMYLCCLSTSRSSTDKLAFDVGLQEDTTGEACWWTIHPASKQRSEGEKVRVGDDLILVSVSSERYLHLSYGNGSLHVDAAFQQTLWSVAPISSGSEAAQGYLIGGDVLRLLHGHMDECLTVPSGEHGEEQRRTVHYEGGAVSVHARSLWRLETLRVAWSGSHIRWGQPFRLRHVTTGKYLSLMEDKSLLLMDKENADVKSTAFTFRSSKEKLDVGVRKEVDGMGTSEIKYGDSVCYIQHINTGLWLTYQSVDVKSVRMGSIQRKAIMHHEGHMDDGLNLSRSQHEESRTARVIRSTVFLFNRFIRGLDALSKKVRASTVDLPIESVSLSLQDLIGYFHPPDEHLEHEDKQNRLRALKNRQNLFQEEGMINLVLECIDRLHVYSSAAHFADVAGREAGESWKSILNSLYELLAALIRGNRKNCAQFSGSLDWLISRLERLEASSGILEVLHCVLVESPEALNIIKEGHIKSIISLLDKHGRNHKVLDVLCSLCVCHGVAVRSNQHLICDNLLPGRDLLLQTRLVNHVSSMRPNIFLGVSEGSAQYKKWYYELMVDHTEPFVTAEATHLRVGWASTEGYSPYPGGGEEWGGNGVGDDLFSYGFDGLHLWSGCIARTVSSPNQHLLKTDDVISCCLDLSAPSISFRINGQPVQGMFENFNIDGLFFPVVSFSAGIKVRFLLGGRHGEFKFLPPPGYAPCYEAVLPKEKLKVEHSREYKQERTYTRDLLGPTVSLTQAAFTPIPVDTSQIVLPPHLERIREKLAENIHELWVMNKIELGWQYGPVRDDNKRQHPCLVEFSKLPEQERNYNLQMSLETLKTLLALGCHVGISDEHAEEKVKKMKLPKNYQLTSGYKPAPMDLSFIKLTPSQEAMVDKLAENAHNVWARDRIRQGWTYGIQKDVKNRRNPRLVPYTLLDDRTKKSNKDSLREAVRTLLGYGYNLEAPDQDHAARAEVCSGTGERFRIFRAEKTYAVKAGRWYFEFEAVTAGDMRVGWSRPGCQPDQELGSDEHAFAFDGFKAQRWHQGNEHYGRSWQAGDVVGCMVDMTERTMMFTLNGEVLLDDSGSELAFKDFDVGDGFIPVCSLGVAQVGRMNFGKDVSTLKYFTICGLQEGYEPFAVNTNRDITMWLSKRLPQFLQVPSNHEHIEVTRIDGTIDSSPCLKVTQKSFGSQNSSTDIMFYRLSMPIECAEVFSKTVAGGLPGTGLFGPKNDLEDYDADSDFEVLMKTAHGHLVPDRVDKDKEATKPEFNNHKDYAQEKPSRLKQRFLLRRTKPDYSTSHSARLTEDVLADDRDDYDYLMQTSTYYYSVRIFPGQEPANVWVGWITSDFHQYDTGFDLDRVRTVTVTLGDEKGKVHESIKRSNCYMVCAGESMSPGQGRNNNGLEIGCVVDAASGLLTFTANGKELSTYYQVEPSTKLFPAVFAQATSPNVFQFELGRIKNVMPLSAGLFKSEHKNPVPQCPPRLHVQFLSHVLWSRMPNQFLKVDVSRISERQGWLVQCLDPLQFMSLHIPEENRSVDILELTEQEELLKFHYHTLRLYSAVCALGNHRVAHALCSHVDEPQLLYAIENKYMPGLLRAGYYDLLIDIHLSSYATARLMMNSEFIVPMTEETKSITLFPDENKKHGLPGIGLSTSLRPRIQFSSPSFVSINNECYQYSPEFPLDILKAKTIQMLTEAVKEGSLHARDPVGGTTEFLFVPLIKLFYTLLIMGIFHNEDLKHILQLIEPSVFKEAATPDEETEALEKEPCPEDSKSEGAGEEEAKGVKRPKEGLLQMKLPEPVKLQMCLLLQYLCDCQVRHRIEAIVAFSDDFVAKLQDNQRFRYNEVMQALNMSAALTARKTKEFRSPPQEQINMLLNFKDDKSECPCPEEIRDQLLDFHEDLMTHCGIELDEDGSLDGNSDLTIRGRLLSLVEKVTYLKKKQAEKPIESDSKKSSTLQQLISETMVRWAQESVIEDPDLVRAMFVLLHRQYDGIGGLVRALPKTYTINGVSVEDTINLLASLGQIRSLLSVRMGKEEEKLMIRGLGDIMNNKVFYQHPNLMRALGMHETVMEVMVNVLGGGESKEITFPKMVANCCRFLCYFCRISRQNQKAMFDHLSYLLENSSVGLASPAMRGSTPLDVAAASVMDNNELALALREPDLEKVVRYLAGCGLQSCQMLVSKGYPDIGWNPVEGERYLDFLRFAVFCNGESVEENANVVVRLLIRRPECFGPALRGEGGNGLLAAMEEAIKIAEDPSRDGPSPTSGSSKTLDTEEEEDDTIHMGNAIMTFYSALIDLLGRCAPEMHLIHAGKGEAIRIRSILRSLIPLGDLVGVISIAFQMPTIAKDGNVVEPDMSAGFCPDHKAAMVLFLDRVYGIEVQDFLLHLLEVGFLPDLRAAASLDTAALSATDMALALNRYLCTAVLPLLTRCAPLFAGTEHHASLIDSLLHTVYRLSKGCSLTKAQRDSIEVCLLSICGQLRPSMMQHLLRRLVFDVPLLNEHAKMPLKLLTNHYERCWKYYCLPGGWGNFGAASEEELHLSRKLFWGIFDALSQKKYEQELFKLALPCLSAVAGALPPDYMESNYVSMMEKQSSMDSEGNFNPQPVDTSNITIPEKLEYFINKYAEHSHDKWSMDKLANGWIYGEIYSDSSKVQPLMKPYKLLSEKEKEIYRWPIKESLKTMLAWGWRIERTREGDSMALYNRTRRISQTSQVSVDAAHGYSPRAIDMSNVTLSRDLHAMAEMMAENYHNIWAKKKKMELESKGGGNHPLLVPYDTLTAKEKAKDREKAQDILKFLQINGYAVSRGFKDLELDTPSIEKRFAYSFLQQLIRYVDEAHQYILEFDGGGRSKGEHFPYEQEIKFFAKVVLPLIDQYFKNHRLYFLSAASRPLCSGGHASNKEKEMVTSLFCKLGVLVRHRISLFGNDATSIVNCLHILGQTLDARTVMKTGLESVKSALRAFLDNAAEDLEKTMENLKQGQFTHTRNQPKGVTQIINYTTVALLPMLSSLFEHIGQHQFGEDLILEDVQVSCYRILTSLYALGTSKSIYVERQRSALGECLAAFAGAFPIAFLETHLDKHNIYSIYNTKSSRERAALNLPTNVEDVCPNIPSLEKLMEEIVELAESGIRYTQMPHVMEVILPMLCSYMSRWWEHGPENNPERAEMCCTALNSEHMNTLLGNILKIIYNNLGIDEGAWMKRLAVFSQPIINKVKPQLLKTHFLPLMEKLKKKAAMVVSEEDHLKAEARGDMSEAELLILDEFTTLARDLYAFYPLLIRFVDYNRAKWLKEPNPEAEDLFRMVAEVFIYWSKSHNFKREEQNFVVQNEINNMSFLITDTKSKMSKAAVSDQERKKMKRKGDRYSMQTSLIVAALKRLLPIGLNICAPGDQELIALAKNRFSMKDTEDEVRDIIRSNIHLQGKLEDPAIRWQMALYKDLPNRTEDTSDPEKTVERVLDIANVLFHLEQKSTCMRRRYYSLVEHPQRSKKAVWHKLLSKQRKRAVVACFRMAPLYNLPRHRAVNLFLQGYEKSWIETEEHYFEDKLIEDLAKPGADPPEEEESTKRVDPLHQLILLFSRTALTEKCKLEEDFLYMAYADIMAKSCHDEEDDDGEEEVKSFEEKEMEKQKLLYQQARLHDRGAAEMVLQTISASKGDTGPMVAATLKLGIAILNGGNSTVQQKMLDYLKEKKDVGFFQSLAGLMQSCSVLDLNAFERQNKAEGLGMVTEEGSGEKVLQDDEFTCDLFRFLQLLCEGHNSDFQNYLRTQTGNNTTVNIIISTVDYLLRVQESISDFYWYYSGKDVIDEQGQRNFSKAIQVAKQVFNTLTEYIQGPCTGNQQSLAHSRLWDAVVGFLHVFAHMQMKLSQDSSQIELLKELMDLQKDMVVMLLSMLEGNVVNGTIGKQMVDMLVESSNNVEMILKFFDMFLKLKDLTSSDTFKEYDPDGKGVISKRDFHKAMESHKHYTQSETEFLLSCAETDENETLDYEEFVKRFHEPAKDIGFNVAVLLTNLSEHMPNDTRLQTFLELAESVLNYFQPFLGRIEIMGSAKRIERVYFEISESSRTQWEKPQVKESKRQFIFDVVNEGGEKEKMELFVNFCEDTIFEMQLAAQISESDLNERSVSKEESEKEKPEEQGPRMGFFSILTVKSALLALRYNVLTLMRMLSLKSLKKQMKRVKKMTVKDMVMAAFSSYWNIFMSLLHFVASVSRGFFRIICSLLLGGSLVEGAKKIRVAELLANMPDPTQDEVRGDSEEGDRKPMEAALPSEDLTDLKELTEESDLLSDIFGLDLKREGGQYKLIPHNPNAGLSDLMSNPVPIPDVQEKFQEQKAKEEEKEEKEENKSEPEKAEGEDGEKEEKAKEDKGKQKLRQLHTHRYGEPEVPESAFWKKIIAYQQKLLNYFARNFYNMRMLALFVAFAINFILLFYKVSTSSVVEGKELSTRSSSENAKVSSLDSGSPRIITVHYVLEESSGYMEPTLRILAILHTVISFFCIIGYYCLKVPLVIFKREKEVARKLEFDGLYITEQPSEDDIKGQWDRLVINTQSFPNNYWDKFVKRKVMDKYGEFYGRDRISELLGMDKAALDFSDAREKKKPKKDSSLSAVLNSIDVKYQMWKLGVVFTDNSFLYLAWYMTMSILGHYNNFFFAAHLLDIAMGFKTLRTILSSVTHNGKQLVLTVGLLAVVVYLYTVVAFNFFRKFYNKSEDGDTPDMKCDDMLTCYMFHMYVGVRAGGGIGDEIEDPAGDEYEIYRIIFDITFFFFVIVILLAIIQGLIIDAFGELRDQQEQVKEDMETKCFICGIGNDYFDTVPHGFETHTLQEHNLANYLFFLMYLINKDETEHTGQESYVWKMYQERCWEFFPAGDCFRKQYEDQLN

RyR2 with IpTxA = assay: Interaction of peptides with IpTxA-modified RyR2 in planar lipid bilayers; type: biochemical, dog; settings: for apparent dissociation constant from RyR2 (1/dwell time): 500 µM KIFMK
Summary of the method: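 Dog cardiac RyR2 was recorded in planar bilayers with HEPES-Ca2+ trans and HEPES-Tris cis at pH 7.4, Ca2+/caffeine-activated, with cytosolic IpTxA at 50 nM and Vm +10 mV. Peptide was then added cis. Block events (dwell time, number, P_block = fraction of time at baseline) were scored frame-by-frame on 4-min records, separately during full openings and during IpTxA-induced substates. Means ± S.E.M.; paired t-test.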

RyR2 (ryanodol-modified) = RyR2 (ryanodol-modified) (Canis lupus familiaris, UniProt A0A8I3MT21); type: biochemical, dog; settings: for probability of ryanodol-induced modification: n=5 paired (Fig. 6)
RyR2 (ryanodol-modified), sequence (A0A8I3MT21 1-4967): as above

SR microsomes = settings: ref [19], [26], [55]; cited from earlier work
RyRs = settings: ryanodine locks channels open; ref [3], [45]; cited from earlier work
[3] = 500 µM KIFMK, frame by frame analysis
[4] = Shaker B 2 µM n=4, KIFMK 500 µM n=8
[5] = IpTxA plus ryanodol, +10 mV, 40 min
[6] = ryanodol, control before IpTxA (Fig. 7A, B)

T1 sequence (A0A8I3MT21 1-4967): as above

CC[C@H](C)[C@H](NC(=O)[C@H](CCCCN)NC(C)=O)C(=O)N[C@@H](Cc1ccccc1)C(=O)N[C@@H](CCSC)C(=O)N[C@@H](CCCCN)C(N)=O [KIFMK, acetyl-KIFMK-amide]
increase in frequency of substates (cardiac RyR2 [1]; 500 µM KIFMK vs before addition, n=5 paired observations): 37 ± 9 times
substate level 1, of full conductance (cardiac RyR2 [1]; [3]): ~ 27.3 ± 0.3%
substate level 2, of full conductance (cardiac RyR2 [1]; [3]): ~48.6 ± 0.7%
substate level 3, of full conductance (cardiac RyR2 [1]; [3]): ~72.3 ± 0.5%
frequency of substates (cardiac RyR2 [1]; 500 µM KIFMK, n=5 paired observations, control 0.9 ± 0.3): 22.1 ± 4.4 events/min
substate amplitude level 1, in the absence of ryanodine (cardiac RyR2 [1]; KIFMK, n=8): 27 ± 1%
substate amplitude level 3, in the absence of ryanodine (cardiac RyR2 [1]; KIFMK, n=8): 74 ± 2%
substate level, ~30% of full RyR2 conductance (cardiac RyR2 [1]; discussion summary): ~ 30%
substate level, ~50% of full RyR2 conductance (cardiac RyR2 [1]; discussion summary): ~50%
substate level, ~70% of full RyR2 conductance (cardiac RyR2 [1]; discussion summary): ~70%
duration of block events (cardiac RyR2 [2]; 0 mV): intermediate duration
mean duration of block events (cardiac RyR2 [2]; 0 mV, Peptide A n=4, KIFMK n=6, mean ± SEM): 5.3 ± 0.3 ms
d (fraction of the membrane potential acting at the site) (cardiac RyR2 [2]; Woodhull fit, z = 6 Peptide A, 7 Shaker B, 2 KIFMK): 1.2 ± 0.3
predominant substate level, of the ryanodine-modified conductance (ryanodine-modified RyR2; KIFMK 500 µM): ~ 52%
block dwell time (ryanodine-modified RyR2; KIFMK 500 µM, ryanodine-modified, n=6): 29.9 ± 10.5 ms
increase of block dwell time with ryanodine (ryanodine-modified RyR2; KIFMK 500 µM, n=6): 316 ± 62%
substate amplitude level 1, of full openings of ryanodine-modified channel (ryanodine-modified RyR2; [4]): 31 ± 1%
substate amplitude level 2, of full openings of ryanodine-modified channel (ryanodine-modified RyR2; [4]): 51 ± 1%
substate amplitude level 3, of full openings of ryanodine-modified channel (ryanodine-modified RyR2; [4]): 75 ± 1%
decrease of probability of block on changing 0 mV to +20 mV (ryanodine-modified RyR2; in the presence of ryanodine): 83%
decrease of probability of substates on changing 0 mV to +20 mV (ryanodine-modified RyR2; in the presence of ryanodine): 61%
action during IpTxA-induced substates versus full openings (RyR2 with IpTxA; 50 nM IpTxA, +10 mV, Peptide A 20 µM, Shaker B 40 µM, KIFMK 500 µM): able to block the IpTxA-modified channel; also recorded: the probability of blocking the channels was significantly lower during IpTxA-induced substates than during full openings
apparent dissociation constant from RyR2 (1/dwell time) (RyR2 with IpTxA; during IpTxA substates, 50 nM IpTxA, +10 mV): 3.1 s⁻¹
apparent dissociation constant from RyR2 (1/dwell time) (RyR2 with IpTxA; during full openings, 50 nM IpTxA, +10 mV): 166 s⁻¹
action during IpTxA-ryanodine sub-substates (RyR2 with IpTxA; ryanodine-modified RyR2 with IpTxA, results not shown): only induced some block events

CC(C)[C@@]1(O)[C@@H](O)[C@@]2(O)[C@@]3(C)C[C@]4(O)O[C@@]5([C@H](O)[C@@H](C)CC[C@]35O)[C@@]2(O)[C@]14C [ryanodol]
probability of R (ryanodol alone) after IpTxA (RyR2 (ryanodol-modified); 50 nM IpTxA): decreased dramatically
probability of ryanodol-induced modification (RyR2 (ryanodol-modified); 20 µM ryanodol, 0 mV, before Peptide A): 0.58 ± 0.04
probability of ryanodol-induced modification (RyR2 (ryanodol-modified); 20 µM ryanodol, 0 mV, with 5 µM Peptide A): 0.76 ± 0.05
action on ryanodol-modified RyR2 or on ryanodol binding (RyR2 (ryanodol-modified); 20 µM ryanodol, 5 µM Peptide A, 0 mV): increased dwell times for ryanodol-modified states
number of R substate events (RyR2 (ryanodol-modified); [5]): 98 events
number of transitions R→Open (RyR2 (ryanodol-modified); [5]): 5 times
number of transitions i→R+i (RyR2 (ryanodol-modified); [5]): 6 times
decrease of probability of ryanodol modification from 0 to +20 mV (RyR2 (ryanodol-modified); n=6): 52 ± 11%
relative rate of transition i→R+i (RyR2 (ryanodol-modified); ryanodol binding to IpTxA-modified channel, +10 mV): 14.6
relative rate of transition Open→R (RyR2 (ryanodol-modified); ryanodol binding to open channel, +10 mV): 130
relative rate of transition R+i→i (RyR2 (ryanodol-modified); ryanodol dissociation with IpTxA bound, +10 mV): 144
preferred sequence of binding Open→R→R+i, share of cases (RyR2 (ryanodol-modified); ryanodol first, then IpTxA, +10 mV): 93%
probability of full opening (RyR2 (ryanodol-modified); [6]): ~ 80%
probability of ryanodol state (RyR2 (ryanodol-modified); [6]): ~ 20%
total probability of ryanodol binding (R and R+i), increased (RyR2 (ryanodol-modified); with 50 nM IpTxA, all voltages tested but +30 mV): ~ 40%

Cn1c(=O)c2c(ncn2C)n(C)c1=O [caffeine]
Po with Ca2+ and caffeine (cardiac RyR2 [2]; most channels, Ca2+ 10 µM + caffeine 5 mM, before peptides): > 0.9

TSAQKAKAEERKRRKMSRGL [Peptide A]
[3H] ryanodine binding to SR microsomes (SR microsomes): enhances [^3H] ryanodine binding to SR microsomes

ryanodine
effect of ryanodine on channel gating (ryanodine-modified RyR2; 2 µM ryanodine): channels are locked open; closures are brief and extremely rare
slope conductance of modified state, of full openings (RyRs): ~ 40%
